DAGLB inhibitor = DAGLB lipase inhibitors, primary screen, biochemical, fluorescence, HTS; Diacylglycerol lipase-beta (Homo sapiens), Q8NCG7; HEK293T DAGLB membrane lysate, EnzChek fluorogenic substrate; inhibition, % at 5.17 µM; 340,000 tested, 0.059% active; AID 504411, 2011; in the data active = inhibition above about 34%
Target sequence (Q8NCG7 whole entry, looked up): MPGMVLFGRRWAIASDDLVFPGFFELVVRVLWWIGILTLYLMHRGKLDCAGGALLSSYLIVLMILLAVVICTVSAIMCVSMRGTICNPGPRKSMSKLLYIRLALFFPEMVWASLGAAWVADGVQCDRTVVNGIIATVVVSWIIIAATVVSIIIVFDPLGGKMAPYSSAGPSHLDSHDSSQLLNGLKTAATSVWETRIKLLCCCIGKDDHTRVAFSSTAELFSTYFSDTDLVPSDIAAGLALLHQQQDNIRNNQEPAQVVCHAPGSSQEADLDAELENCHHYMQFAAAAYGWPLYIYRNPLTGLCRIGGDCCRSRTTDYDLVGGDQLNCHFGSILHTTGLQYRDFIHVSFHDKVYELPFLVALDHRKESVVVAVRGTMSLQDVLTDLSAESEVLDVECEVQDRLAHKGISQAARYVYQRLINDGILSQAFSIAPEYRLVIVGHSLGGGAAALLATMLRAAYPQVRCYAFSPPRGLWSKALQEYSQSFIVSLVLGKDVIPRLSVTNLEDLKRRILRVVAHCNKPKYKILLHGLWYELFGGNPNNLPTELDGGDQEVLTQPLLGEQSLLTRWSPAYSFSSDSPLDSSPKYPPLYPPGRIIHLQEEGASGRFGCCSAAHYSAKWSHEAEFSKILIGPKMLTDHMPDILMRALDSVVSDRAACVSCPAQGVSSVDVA
MT1-MMP act inh = blockers of MT1-MMP proenzyme processing, primary screen, HT1080 RFP-PRO-GFP cells, GFP/RFP fluorescence | 360,000 tested, 0.061% active | GFP/RFP ratio fluorescence, overnight; percent of plate control window, DMSO zero | Matrix metalloproteinase-14 (Homo sapiens), P50281 | AID 651647, 2012 | GFP/RFP ratio change, % at 20 µM;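 active = GFP/RFP ratio change of at least 30% with cell ATP level not reduced by more than half and red fluorescence within 50% of control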
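system = RFP-PRO-GFP reporter HT1080 cells | dosing = 20 µM single dose, 1% DMSO | timing = overnight cell settling, then overnight compound exposure, 37 °C, 5% CO2 | read-out basis = GFP/RFP fluorescence ratio | controls = DMSO and RFP-L50D-GFP cell wells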
TMEM16A inh = TMEM16A chloride channel inhibitors, primary screen, cell-based, HTS. Anoctamin-1 (Mus musculus), Q8BHY3. HEK293 TMEM16A/YFP iodide influx fluorescence, ionomycin. normalized B-score (activity score, 25-100; higher = stronger inhibition) at 10 µM. 310,000 tested, 1.2% active;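 active = ratio plate-corrected score three or more library SD toward inhibition, starting fluorescence score within five deviations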;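 note: score derived from kinetic fluorescence span divided by baseline fluorescence per well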
TMEM16A act = TMEM16A chloride channel activators or potentiators, primary screen, cell-based, HTS. AID 623877, 2012. B-score at 10 µM. 340,000 tested, 0.3% active. HEK293 TMEM16A/YFP-H148Q/I152L, iodide quench fluorescence; active compounds read low;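 active = fluorescence-ratio B-score plate-corrected deviation score at least 3 library SD below zero, with starting fluorescence score within 5 deviations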;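 note: channel opened by trigger with iodide after compound preincubation; score built on the fluorescence ratio of max minus min over baseline; more negative score means more quench and so TMEM16A activation or potentiation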
TMEM16A reconf = TMEM16A chloride channel inhibitors, confirmation, cell-based, re-confirmation; 2,300 tested, 39% active; AID 652189, 2013; HEK293 TMEM16A/YFP-H148Q, iodide quench fluorescence; ionomycin added to raise cell calcium; inhibition, % at 10 µM; shares compounds with TMEM16A inh;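 active = mean duplicate percent inhibition, scaled so buffer wells are 0 and the reference blocker 100, over three buffer SD above buffer mean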
TMEM16A Ca cntr = calcium mobilization in TMEM16A/YFP HEK293 cells, confirmation, counter-screen for TMEM16A inhibitor project. shares compounds with TMEM16A inh. Fluo4 calcium mobilization. calcium response (% of ionomycin), % at 10 µM. 2,300 tested, 2% active;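 active = duplicate-averaged calcium signal over 20% of the ionomycin maximum, relative to buffer baseline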;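 note: each well's signal is peak minus trough fluorescence divided by its pre-addition baseline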
YFP-HEK293 quench = iodide YFP quench changes in parental YFP-HEK293, counter-screen for TMEM16A inhibitor project, cell-based. shares compounds with TMEM16A inh. ionomycin. YFP ratio F(max-min)/F0 at 10 µM. 2,300 tested, under 10 active. AID 652233, 2013;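 active = yellow fluorescent protein signal ratio exceeding the buffer control mean by over 5 SD of those controls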;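 note: ratio is mean of duplicate wells from kinetic YFP trace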
ClC-1 rat inh = ClC-1 chloride channel inhibition, selectivity assay for TMEM16A inhibitor project, cell-based, voltage-dependent ClC-1 | shares compounds with TMEM16A inh | CHO ClC-1-YFP, iodide influx fluorescence quench; iodide control reads 0, buffer control 100 | ratio percent, % at 10 µM | 2,300 tested, under 10 active | AID 652236, 2013;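 active = duplicate-mean ratio percent above the mean of iodide-only control wells, which defines zero, plus 5 of their SD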;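 note: higher percent means stronger block of ClC-1 iodide influx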
A number is an active result; i = inactive; nt = no result shown. Rows were chosen to be rich in hits. Some 1.3% of all compounds tested hit in one or more screens of this group.

SMILES	DAGLB inhibitor	MT1-MMP act inh	TMEM16A inh	TMEM16A act	TMEM16A reconf	TMEM16A Ca cntr	YFP-HEK293 quench	ClC-1 rat inh
COc1cc(NS(=O)(=O)c2ccc(Br)s2)cc(OC)c1	i	i	25	i	32%	i	i	i
Cc1nc(SCC(=O)c2cc(C)n(C3CC3)c2C)c2ccccc2n1	i	i	nt	nt	nt	nt	nt	nt
CCCCC(=O)N(C)c1c(CC)nc2c(OCc3cccc(Cl)c3)cccn12	nt	i	nt	nt	nt	nt	nt	nt
COc1cccc(C(=O)Nc2ccc(Cl)c(C(F)(F)F)c2)c1	i	i	25	i	18.0%	i	i	i
CCOC(=O)CSC1=C(C#N)C(=O)NC(c2ccc(OC)cc2)S1 (stereo not given)	i	i	i	i	nt	nt	nt	nt
CCCc1cc(C(=O)Nc2ccc(C(=O)c3ccccc3)cc2)n(C)n1	i	i	100	i	40.0%	i	i	i
CCOc1ccccc1CNn1cnnc1SCC(=O)NC(C)(C)C	i	i	nt	nt	nt	nt	nt	nt
CSc1ncc(Cl)c(C(=O)C(C#N)c2nc3c(C)cc(C)cc3c(=O)[nH]2)n1 (stereo not given)	i	i	100	i	59.0%	i	i	i
O=C(Nc1ccc(NC(=O)c2cccs2)cc1)c1cccs1	i	i	i	i	nt	nt	nt	nt
COc1cc(C(=O)NCC(=O)NNC(=O)C2COc3ccccc3O2)cc(OC)c1OC (stereo not given)	i	i	nt	i	nt	nt	nt	nt
CCCCCC(=O)N1C[C@@H](n2cc(-c3ccc(F)cc3)nn2)[C@H](O)C[C@@H]1c1ccc(OC)cc1	i	i	nt	nt	nt	nt	nt	nt
Cc1ccc(Cn2ccc(-c3cnc(-c4ccccc4)s3)n2)cc1	i	i	100	i	20%	i	i	i
COc1ccc(Cl)cc1C(=O)NNC(=O)c1cccs1	i	i	nt	i	nt	nt	nt	nt
COc1ccc(/C=C/C(=O)OCC(=O)c2cc(C)ccc2C)cc1	i	i	nt	nt	nt	nt	nt	nt
CCOP(=O)(c1c(F)c(F)c(F)c(F)c1F)C(O)c1ccccc1 (stereo not given)	i	i	25	i	31.0%	i	i	i
O=C(c1cc(-c2ccccc2)on1)N1CCc2ccccc2C1	i	i	i	i	nt	nt	nt	nt
Cc1cc(-c2ccccc2)n[nH]1	i	i	i	i	nt	nt	nt	nt
CCN(CC)S(=O)(=O)c1ccc(NC(=O)c2ccc(OCC3CCCO3)cc2)cc1 (stereo not given)	i	i	nt	i	nt	nt	nt	nt
C=CCC[C@H](CCCCC)OC(=O)/C=C/[C@@H](O)[C@H](O)C[C@@H](O)CC=C	nt	i	nt	nt	nt	nt	nt	nt
O=C(Nc1ccc(F)cc1F)c1cc(-c2ccco2)on1	i	i	100	i	i	i	i	i
COc1ccc(NC(=O)[C@@H]2O[C@H](CO)[C@H](O)[C@H](O)[C@H]2O)cc1F	nt	i	nt	nt	nt	nt	nt	nt
CC(CN1CCC(O)CC1)c1ccccc1 (stereo not given)	i	i	i	i	nt	nt	nt	nt
COc1ccc(/C=C/c2nc(-c3ccccc3O)n[nH]2)cc1OC	i	i	25	i	i	i	i	i
CC(C(=O)N1CCN(c2ccccc2)CC1)N1C(=O)C2CC=CCC2C1=O (stereo not given)	i	i	25	i	i	i	i	i
COc1ccccc1C(=O)NCCCN1CCCC1=O	i	i	25	i	i	i	i	i
O=C(Nc1cccnc1)Nc1ccccc1Cl	i	i	100	i	i	i	i	i
Cn1c(=O)c2c(nc(NCCCO)n2C/C=C/c2ccccc2)n(C)c1=O	i	i	100	i	i	i	i	i

High-throughput results from PubChem BioAssay.
